Assay outcomes (PubChem BioAssay)
HEK293 NFkB inh: inhibitors of the PMA/ionomycin-induced NF-kB reporter in HEK293 cells | HEK-293 NF-kB luciferase reporter, luminescence | inhibition, % at 3 µM | actives 0.21% (n = 62,000);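 active means inhibition above the mean of all tested compounds plus 3 SD, cut at about 40% in these data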;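 further: 0% = stimulated DMSO wells and 100% = 10 µM reference inhibitor 5653914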
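Signal: luciferase luminescence; Material: HEK-293 cells with stable firefly luciferase reporter driven by four HIV NF-kB elements; Probe or stimulus: PMA with ionomycin; Replication: tested once; Times: 1 h compound pretreatment, then 16 h stimulation at 37 °C, 5% CO2; Benchmarks: DMSO and 10 µM reference inhibitor; Evaluation: per-plate % inhibition versus controls.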
5-HT1A blocker: 5-HT1a (human) receptor antagonism; P08908; CHO 5-HT1a Ga15 NFAT-bla reporter, antagonist mode; inhibition, % at 10 µM; actives 0.68% (n = 62,000); AID 612;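 active means inhibition above the mean of all tested compounds plus 3 SD, cut at about 43% in these data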;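 further: receptor stimulated by 5-CT agonist at 100 nM near EC80; beta-lactamase reporter measured by ratiometric fluorescence of a cleavable substrate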
HTR1E antagonist: 5-HT1E (human) receptor antagonism; P28566; CHO 5-HT1E Ga15 NFAT-bla reporter, FRET, antagonist; inhibition, % at 6 µM; actives 0.99% (n = 65,000); AID 571;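 active means inhibition above a set limit, the mean inhibition across every tested compound plus 3 SD, cut at about 29% in these data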;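 further: signal is the 460 over 535 nm emission ratio of beta-lactamase substrate; 0% = agonist plus DMSO wells and 100% = wells without agonist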
Target sequence (P28566 whole entry, looked up): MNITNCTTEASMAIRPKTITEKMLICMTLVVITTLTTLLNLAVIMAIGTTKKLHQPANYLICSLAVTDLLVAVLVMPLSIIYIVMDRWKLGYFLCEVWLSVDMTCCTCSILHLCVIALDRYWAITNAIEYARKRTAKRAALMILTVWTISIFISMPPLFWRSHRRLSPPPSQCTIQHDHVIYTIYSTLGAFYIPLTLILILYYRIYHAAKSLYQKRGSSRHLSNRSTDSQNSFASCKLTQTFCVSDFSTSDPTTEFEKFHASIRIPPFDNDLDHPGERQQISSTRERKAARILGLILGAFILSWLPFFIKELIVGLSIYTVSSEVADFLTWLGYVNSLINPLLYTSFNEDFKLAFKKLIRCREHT
5HT1E ag: activates the human 5-HT1E serotonin receptor. P28566. CHO 5-HT1E Ga15 NFAT-bla reporter, FRET; 0% DMSO wells, 100% control agonist wells. activation, % at 6 µM. actives 0.69% (n = 65,000). AID 574;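 active means activation above a set limit, the screen-wide mean activation plus 3 SD, cut at about 8.5% in these data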;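 further: 100% = positive control agonist at 1 µM giving full maximal response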
5HT1a ag: activates the human 5-HT1a serotonin receptor; AID 567; P08908; actives 0.56% (n = 65,000); CHO 5-HT1a Ga15 NFAT-bla reporter, FRET ratio; 0% basal, 100% maximal reference agonist; activation, % at 10 µM;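 active means activation above the screen-wide mean activation plus 3 SD, cut at about 19% in these data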;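 further: 0% = DMSO wells and 100% = 5-CT at EC100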
Jurkat viability: cytotoxic compounds reducing Jurkat cell viability; Jurkat E6.1 viability, ATP luminescence, 48 h; inhibition, % at 4 µM; actives 1.2% (n = 56,000); AID 463;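 active means inhibition above the mean inhibition of all tested compounds plus 3 SD, cut at about 28% in these data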
* = called active by the depositor; / = no result shown. A selection: hits, their analogues and other compounds. The true share with any hit is near 3.3%.

SMILES | HEK293 NFkB inh | 5-HT1A blocker | HTR1E antagonist | 5HT1E ag | 5HT1a ag | Jurkat viability
O=C(NCC(c1cccnc1)N1CCN(c2ccccc2F)CC1)c1cccc(Cl)c1 (configuration not stated) | 24 | 5 | -10 | 0 | -2 | /
COc1ccc(N(CC(=O)O)S(=O)(=O)c2cccnc2)cc1 | 2 | -2 | 2 | -1 | -4 | -12
CCOc1cc(C)c(Cl)cc1S(=O)(=O)NCC1CCCO1 (configuration not stated) | 0 | 12 | 31* | -1 | 0 | 0
COc1cc(Cn2c(N)c(C#N)c3nc4ccccc4nc32)cc(OC)c1 | 6 | 25 | 14 | 6 | 21* | 3
CCOc1cc(S(=O)(=O)NC2CCCC2)ccc1Cl | 13 | -10 | -3 | 15* | 0 | 5
COc1ccc(OC)c(Nc2cc(-c3ccccc3)nc(N)n2)c1 | 38 | 63* | 70* | -1 | -4 | 98*
O=C(CSc1ncnc2sc3c(c12)CCCCC3)NCc1ccco1 | -1 | 20 | 3 | -1 | -2 | 38*
CC1=C(C(=O)OCc2ccc3c(c2)OCO3)C(c2ccc(F)cc2)NC(=O)N1 (configuration not stated) | 45* | 22 | 29* | -2 | -3 | 84*
CCOC(=O)C1=C(N)n2c(s/c(=C\c3ccco3)c2=O)=C(C(=O)OC(C)C)C1c1ccco1 (configuration not stated) | / | / | 5 | -1 | -1 | /
CSc1ncccc1C(=O)OCc1ccccc1F | -5 | -8 | -3 | 2 | 73* | -5
COc1ccccc1N1CCN(c2nc(C)nc3c2oc2ccccc23)CC1 | 27 | 67* | 58* | 2 | -2 | 77*
Clc1ccccc1-c1nnc2sc(-c3ccncc3)nn12 | 0 | 11 | 12 | 0 | -1 | -4
COc1ccc(-c2noc(CCCC(=O)O)n2)cc1 | 52* | 11 | 7 | 0 | 4 | 12
CN1CCN(c2ncnc3c2sc2nc(N4CCOCC4)c4c(c23)CCC4)CC1 | 7 | -9 | 2 | 1 | 2 | /
CC(=O)Nc1ccc(S(=O)(=O)N(C)c2ccc(O)cc2)cc1 | 18 | 1 | 4 | 52* | -2 | -1
COc1ccc(C(=O)Oc2c(CN3CCOCC3)cc(Cl)c3cccnc23)cc1 | 19 | 8 | -2 | 2 | 1 | 16
CC(=O)c1cc2c(cc1NS(=O)(=O)c1ccc(C)cc1)OCCO2 | 14 | 16 | 9 | 0 | -3 | 76*
CCOC(=O)C1=C(N)OC2=C(C(=O)CC(C)(C)C2)C1c1ccco1 (configuration not stated) | 2 | -9 | 4 | 1 | -4 | -10
COc1ccc(CN2CCN(c3ccccn3)CC2)c(OC)c1 | 10 | 4 | -6 | 11* | 0 | 2
COc1ccc(C2NC(=O)c3n[nH]c(C)c32)c(OC)c1 (configuration not stated) | 10 | -11 | -2 | 1 | 2 | 1
COc1ccc(NC(=O)C(NS(=O)(=O)c2ccc3c(c2)CCCN3C(C)=O)C(C)C)c(OC)c1 (configuration not stated) | -9 | -5 | -9 | 17* | -4 | 6
O=C(COC(=O)c1ccccc1S(=O)(=O)N1CCCCC1)NCC(F)(F)F | -19 | 12 | 29* | -1 | -5 | 12
c1cc(Nc2ncnc3sccc23)cc(-c2nnc3n2CCCCC3)c1 | -7 | 4 | 30* | 0 | 0 | 9
COC(=O)CCCC(=O)N1CCOCCN(C(=O)CCCC(=O)OC)CCOCC1 | -5 | 0 | -8 | 2 | -5 | -7
COc1cc(C(=O)N2CCN(c3cc(Cl)ccc3Cl)CC2)cc(OC)c1OC | 43* | 22 | 64* | 0 | 0 | 61*
SMILES | HEK293 NFkB inh | 5-HT1A blocker | HTR1E antagonist | 5HT1E ag | 5HT1a ag | Jurkat viability
CCOC(=O)c1c(-c2ccc(C)o2)csc1NC(=O)CSc1nnc(C)s1 | 6 | 56* | 17 | 2 | 2 | 6
CC(C)CCOCC(=O)Nc1cccc(C(=O)O)c1 | -23 | -17 | -11 | 0 | 1 | -5
CCCCC(c1nnnn1CC1CCCO1)N1CCN(c2cccc(C)c2C)CC1 (configuration not stated) | 7 | 38 | 3 | 38* | 1 | 2
CC(=O)N1CCc2cc(C(=O)CN3CCN(c4cccc(Cl)c4)CC3)ccc21 | 13 | 18 | -2 | 26* | 14 | 0
OCCN1CCN(CC(O)COc2ccc3c(c2)OCO3)CC1 (configuration not stated) | -2 | -2 | -5 | 16* | 0 | 0
CC1=CCC2C(=O)N(c3ccc(C)c(Br)c3)C(=O)C2C1 (configuration not stated) | 22 | -2 | -4 | 13* | 13 | 1
CCc1ccc(NC(=O)Cn2c(SC)nc3ccccc32)cc1 | 13 | 13 | -6 | 54* | -2 | 1
CC1(C)CC(=O)C(C=NCCN2CCOCC2)=C(O)C1 | 10 | 8 | 0 | 1 | -4 | -1
O=C1C2C3C=CC(C3=C3CCCCC3)C2C(=O)N1Cc1ccccc1 (configuration not stated) | 21 | -22 | -2 | 0 | 5 | -2
COCCN1C(=O)c2ccccc2C(C(=O)N2CCN(c3ccccn3)CC2)C1c1ccc(F)cc1 (configuration not stated) | 8 | 6 | -13 | 0 | -1 | /
COCCCNC(=O)CCCn1c(=O)c2ccccc2n(CC(=O)Nc2c(C)cc(C)cc2C)c1=O | 18 | 7 | 0 | 43* | -3 | -3
O=C(CC1Oc2ccccc2NC1=O)NCc1ccccc1 (configuration not stated) | 9 | -6 | 2 | 0 | -2 | 4
CC(C)Cc1[nH]c(=O)c(C#N)c2c1CCCC2 | / | / | 4 | 0 | 0 | /
Cn1cc(S(=O)(=O)Cc2ccc(F)cc2)c2ccccc21 | -1 | -13 | -1 | 1 | -2 | 4
COc1ccc(Cl)cc1NC(=O)CSc1nnc(Cn2c(=O)sc3ccccc32)n1C | 21 | -13 | -2 | 0 | 1 | -4
Clc1ccc(C(c2nnnn2C2CCCC2)N2CCSCC2)cc1 (configuration not stated) | 9 | 50* | 20 | 0 | -1 | 9
COC(=O)c1cc2oc(C)cc2n1CC(=O)Nc1cc(C)cc(C)c1 | 17 | 34 | 14 | 0 | -2 | 11
COc1ccccc1NS(=O)(=O)c1ccc(NC(C)=O)cc1 | 6 | -19 | 1 | 1 | -1 | -3
CCCCn1c(CN2CCN(c3cccc(Cl)c3)CC2)nc2c1c(=O)[nH]c(=O)n2C | 33 | 9 | 8 | 2 | 1 | 80*
CCCNc1nc2c(c(=O)n(C)c(=O)n2C)n1Cc1cccc(C)c1 | 21 | 12 | -1 | -1 | -1 | 59*
COc1cccc(C=Nc2cccnc2)c1O | 46* | -6 | -3 | 0 | -2 | 0
